ChEMBL document CHEMBL1154995, “Synthesis of azaisoflavones and their inhibitory activities of NO production in activated microglia” (Bioorg Med Chem Lett, 2008)
Active and inactive are the calls of the source. The rule behind the calls is not given here.

How the values were obtained:
BV-2 [1] = test: Inhibition of NO production in LPS-activated mouse BV2 cells after 24 hrs by Griess method; format: functional, cell-based; conditions: BV-2, 24 h
In short: (§1)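 Murine BV-2 microglia stimulated with LPS 100 ng/mL with or without sample for 24 h; nitrite in culture medium measured by Griess reaction. Percent inhibition relative to LPS control at 10 μM, n = 3; IC50 also derived.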

BV-2 [2] = test: Inhibition of NO production in LPS-activated mouse BV2 cells at 10 uM after 24 hrs by Griess method relative to control; format: functional; conditions: for inhibition at 10 µM: BV-2, 24 h; in short: as §1
[3] = Cytotoxicity against mouse BV2 cells assessed as cell viability at 10 uM by MTT assay; format: cell-based; conditions: bv-2, 10 µM
In short: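 BV-2 microglia viability determined by MTT assay alongside the LPS (100 ng/mL) nitrite experiment.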

BV-2 [4] = test: Inhibition of iNOS expression in LPS-activated mouse BV2 cells at 1-10 uM after 6 hrs by Western blot; format: functional, cell-based
In short: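 BV-2 cells treated 6 h with compound (1–10 μM) during LPS (100 ng/mL) activation; protein assessed by blotting with anti-tubulin as loading control; representative of three independent experiments.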

SMILES	IC50 (BV-2 [1])	inhibition at 10 µM (BV-2 [2])	Activity [3]	Activity (BV-2 [2])	Activity (BV-2 [4])
COc1ccc(-c2c[nH]c3cc(OC)cc(OC)c3c2=O)cc1	20.5 µM	23.2%	–	–	–
COc1ccc(-c2cn(C)c3ccccc3c2=O)cc1	18.8 µM	31.9%	–	–	–
COc1ccc(-c2c[nH]c3ccccc3c2=O)cc1	–	–	Toxic	inactive	–
CCn1cc(-c2ccc(OC)cc2)c(=O)c2ccccc21	25.8 µM	14.9%	–	–	–
CCn1cc(-c2ccc(O)cc2)c(=O)c2ccccc21	18.5 µM	27%	–	–	–
COc1ccc(-c2c[nH]c3cc(OC)ccc3c2=O)cc1	–	–	Toxic	inactive	–

The next lines start with results.

IC50 (BV-2 [1])	SMILES	inhibition at 10 µM (BV-2 [2])	Activity [3]	Activity (BV-2 [2])	Activity (BV-2 [4])
13.3 µM	Cn1cc(-c2ccc(O)cc2)c(=O)c2c(O)cc(O)cc21	39.3%	–	–	–
10.9 µM	O=c1c(-c2ccc(O)cc2)c[nH]c2cc(O)cc(O)c12	45%	–	–	–
9.91 µM	Cn1cc(-c2ccc(O)cc2)c(=O)c2ccccc21	47.4%	–	–	–
17.6 µM	CCn1cc(-c2ccc(OC)cc2)c(=O)c2c(OC)cc(OC)cc21	27.3%	–	–	–
7.83 µM	CCn1cc(-c2ccc(O)cc2)c(=O)c2c(O)cc(O)cc21 [AZAISOFLAVONE]	58.1%	–	–	Dose-dependent effect
15.6 µM	O=c1c(-c2ccc(O)cc2)c[nH]c2ccccc12	29.5%	–	–	–
